Measurements as given in PubChem BioAssay.
Results filed as inconclusive are left out. Active and inactive are the calls of the source.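 Rule for the calls, unless noted: active = cell viability at or below a set limit in both duplicate runs, the limit being the all-compound median minus 4 SD (cut at about 23% in these data, passing the limit was not always enough); inconclusive = no clear call, values can overlap the other calls; inactive = the rest.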

Assays:
[1] = S. cerevisiae growth inhibition in permissive medium (OD615), pilot counter-assay for S. cerevisiae lifespan shortening project, permissive growth control (AID 705;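 active = growth inhibition above 25% in both replicates, a cutoff set 3 SD above the mean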); conditions: OD615, 24 h, at 10 µM, active compounds read high
Procedure, shortened: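 System: engineered DeaD yeast; Medium: permissive raffinose/galactose medium; Compound dosing: 10 µM single dose, 0.25% DMSO; Incubation: 4 h cell pre-growth, 24 h exposure at 30 °C; Technique: OD at 615 nm; Evaluation: growth inhibition from lowered OD615 after 24 h.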

[2] = S. cerevisiae growth inhibition in restrictive medium, OD615, pilot screen, restrictive growth control, yeast lifespan reduction project (AID 706;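 active = growth inhibition above a set limit, 3 SD over mean compound inhibition, in both replicates, cut at about 43% in these data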;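 note: modified DeaD lifespan yeast strain shifted to restrictive glucose medium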); conditions: OD615, 48 h, at 10 µM, active compounds read high
Procedure, shortened: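 Material: modified S. cerevisiae; buffer or medium: CSMM-D glucose medium; doses: one concentration, 10 µM final, 0.25% DMSO; incubation: 48 h compound exposure at 30 °C; detection: optical density at 615 nm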

[3] = doxorubicin toxicity protection in MRP-1 cells – H69AR cells, CellTiter-Glo, duplicate, MRP-1 activator project, pilot screen (AID 807;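 active = viability increase at or above a cutoff of the median across tested compounds plus 3 SD, cut at about 8.5% in these data, passing the limit was not always enough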;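 note: compound pretreatment 18-22 h then 72 h combined with doxorubicin; 0% = doxorubicin alone and 100% = vehicle without doxorubicin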); conditions: H69AR viability with doxorubicin, CellTiter-Glo luminescence; at 10 µM; active compounds read high
[4] = viability of HCT116 without oncogenic beta-catenin – human colon tumor cells, pilot screen (AID 823); conditions: HCT116 beta-catenin knockout viability, CellTiter-Glo, 60 h; at 10 µM; active compounds read low;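 note: 0% = wells killed by 20 µM Hyamine and 100% = untreated DMSO cell wells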
[5] = viability of PTEN-null HCT116 cells – cell-based, HCT116 clonal line, CellTiter-Glo, pilot screen (AID 824;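 active = viability at or below 27.92% in each of two runs, the all-compound median minus 4 SD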;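 note: 0% = 20 µM Hyamine control and 100% = vehicle cell control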); conditions: HCT116 PTEN-deleted viability, 60 h, at 10 µM, active compounds read low
[6] = RAM pathway blockade in budding yeast – dse1pr::URA3 reporter, 5-FOA selection, pilot screen (AID 869;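 active = inhibition over a set limit, the all-compound mean plus 3 SD, in both replicate runs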;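 note: 0% = DMSO wells with no growth and 100% = 10 µM 1-NA-PP1 with full growth; RAM network block rescues cells from 5-FOA so hits raise OD615 growth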); conditions: S. cerevisiae dse1pr::URA3 5-FOA growth, OD615, 2 d; at 10 µM; active compounds read high; strain carries analog-sensitive mutant Cbk1 kinase
[7] = RAM signaling pathway blockade in yeast – S. cerevisiae, Pdr1DBD-CYC8 efflux-inhibited sensitized strain, primary screen (AID 1298;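 active = RAM network inhibition above 8.4% in each of two replicates, 3 SD over the compound average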;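 note: 0% = DMSO untreated cells without growth and 100% = 10 µM 1-NA-PP1 full growth; higher means more yeast growth rescued from 5-FOA killing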); conditions: S. cerevisiae cbk1-as DSE1-URA3 strain, 5-FOA growth OD615, 2 d; at 50 µM; active compounds read high

COC(=O)c1ccsc1NC(=O)c1ccc2c(c1)OCCO2
inactive: growth inhibition [1] 2.02% | growth inhibition [2] -2.86% | viability increase [3] -4.78% | viability [4] 81% | viability [5] 68.1% | inhibition [6] 1.8% | RAM network inhibition [7] 2.08%

Cc1ccc(-c2nn3c(C)nnc3s2)cc1NC(=O)COc1ccc(Cl)cc1
inactive: growth inhibition [1] -4.13% | growth inhibition [2] 25.3% | viability increase [3] -1.1% | viability [4] 93.8% | viability [5] 90.8% | inhibition [6] 2.17% | RAM network inhibition [7] 6.41%

CCOC(=O)/C=C/S(=O)(=O)c1ccc(NC(C)=O)cc1
inactive: growth inhibition [1] -24.4% | growth inhibition [2] -13.2% | viability increase [3] -7.51% | viability [4] 82.4% | viability [5] 93.5% | inhibition [6] 0.03% | RAM network inhibition [7] 5.29%

COc1ccc(Nc2nnc(Cc3ccc(Cl)cc3)c(=O)[nH]2)c(OC)c1
inactive: growth inhibition [1] -11.1% | growth inhibition [2] -13% | viability increase [3] 1.86% | viability [4] 100% | viability [5] 95.7% | inhibition [6] 1.89% | RAM network inhibition [7] 2.35%

O=C(CN1C(=O)c2ccccc2C1=O)Nc1cccc2cccnc12
inactive: growth inhibition [1] -14.6% | growth inhibition [2] -12.1% | viability increase [3] -1.1% | viability [4] 104% | viability [5] 106% | inhibition [6] 0.36% | RAM network inhibition [7] 5.82%

CCOCCCNC(=O)C(c1ccc(C)cc1)N1CCOCC1 (centres undefined)
inactive: growth inhibition [1] -11.9% | growth inhibition [2] 2.48% | viability increase [3] -3.18% | viability [4] 93.2% | viability [5] 102% | inhibition [6] 1.84% | RAM network inhibition [7] 1.62%

Cc1c(-n2cc(C(=O)O)c(=O)c3cc(F)c(N4CCCC4)c(F)c32)c(=O)n(-c2ccccc2)n1C
inactive: growth inhibition [1] -5.81% | growth inhibition [2] -11.4% | viability increase [3] -2.19% | viability [4] 98.8% | viability [5] 87.8% | inhibition [6] 2.6% | RAM network inhibition [7] 5.65%

CCOc1ccccc1NC(=O)Cn1cnc2c(nnn2-c2cccc(OC)c2)c1=O
inactive: growth inhibition [1] -2.45% | growth inhibition [2] -1.71% | viability increase [3] -1.23% | viability [4] 87.2% | viability [5] 73.3% | inhibition [6] 3.82% | RAM network inhibition [7] 4.89%

O=C(CN(Cc1ccccc1)S(=O)(=O)c1ccccc1)NC1CC1
inactive: growth inhibition [1] -4.36% | growth inhibition [2] 11.6% | viability increase [3] -1.25% | viability [4] 102% | viability [5] 96% | inhibition [6] -0.45% | RAM network inhibition [7] 0.45%

COc1ccc(N2CCN(c3cc(C)c4ccc(O)cc4n3)CC2)cc1
inactive: growth inhibition [1] 3.12% | growth inhibition [2] 10.5% | viability increase [3] -2.1% | viability [4] 75.7% | viability [5] 79.8% | inhibition [6] 0.39% | RAM network inhibition [7] 6.62%

Brc1ccc(-c2nnc(-c3ccco3)o2)cc1
inactive: growth inhibition [1] -19.6% | growth inhibition [2] -17.3% | viability increase [3] 0.83% | viability [4] 95.1% | viability [5] 93.9% | inhibition [6] 0.93% | RAM network inhibition [7] 7.37%

COc1ccc(NC(=O)CSc2nnc(-c3ccc(C)cc3)n2N)cc1
inactive: growth inhibition [1] -3.98% | growth inhibition [2] -4.99% | viability increase [3] 0.54% | viability [4] 100% | viability [5] 92.8% | inhibition [6] 1.1% | RAM network inhibition [7] 2.69%

COc1ccc(C(=O)Nc2c(N)nc(SCC(=O)N3CCCCCC3)[nH]c2=O)cc1OC
inactive: growth inhibition [1] -2.35% | growth inhibition [2] -3.33% | viability increase [3] -0.26% | viability [4] 96.8% | viability [5] 102% | inhibition [6] 1.97% | RAM network inhibition [7] 5.94%

CN1CCN(S(=O)(=O)c2ccc(NC(=O)c3cccc(S(=O)(=O)N4CCCC4)c3)cc2)CC1
inactive: growth inhibition [1] -5.16% | growth inhibition [2] -5.09% | viability increase [3] -3.98% | viability [4] 89.2% | viability [5] 97.2% | inhibition [6] 2% | RAM network inhibition [7] 9.3%

Cc1ccc(C2CC(c3ccccc3Cl)n3nc(N)nc3N2)cc1 (centres undefined)
inactive: growth inhibition [1] 0.815% | growth inhibition [2] 6.86% | viability increase [3] 2.22% | viability [4] 99.7% | viability [5] 92.5% | inhibition [6] 1.88% | RAM network inhibition [7] 1.81%

O=C(Cn1ncc2c1-c1ccccc1OC2)N1CCN(Cc2ccc3c(c2)OCO3)CC1
inactive: growth inhibition [1] -1.44% | growth inhibition [2] 10.4% | viability increase [3] -3.39% | viability [4] 84.7% | viability [5] 90.2% | inhibition [6] 1.9% | RAM network inhibition [7] 2.06%

COc1ccc(N2CCN(C(=O)c3ccc(CS(=O)(=O)c4ccc(OC)cc4)o3)CC2)cc1
inactive: growth inhibition [1] -9.34% | growth inhibition [2] -3.61% | viability increase [3] -1.85% | viability [4] 92.1% | viability [5] 79.2% | inhibition [6] 1.83% | RAM network inhibition [7] 4.78%
